Sampled rows, rich in hits. Any-hit rate of the full collection: about 2.8%.
NPY-Y2 PAM-ag: NPY-Y2 potentiators or agonists, primary screen, cell-based. Neuropeptide Y receptor type 2 (Homo sapiens), P49146. cells expressing NPY-Y2, potentiator/agonist read-out. activation, % at 3.6 µM. 220,000 tested, 0.45% active. AID 1359, 2008; in the data active = activation above about 27%;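 also: cells stimulated with NPY near EC25 plus isoproterenol at EC100; 0% = vehicle plus submaximal agonist and 100% = vehicle plus saturating agonist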
NPY Y1 blocker: NPY-Y1 receptor antagonists, primary screen, cell-based | 200,000 tested, 1% active | AID 1040, 2008 | inhibition, % at 3.6 µM | HEK293-CNG Y1 cells, membrane potential fluorescence; NPY at EC95, then isoproterenol;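 active = inhibition above the campaign mean inhibition of all tested compounds plus 3 SD, cut at about 20% in these data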;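 also: 0% = DMSO wells given NPY plus isoproterenol and 100% = isoproterenol alone without NPY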
Target sequence (P25929 whole entry, looked up): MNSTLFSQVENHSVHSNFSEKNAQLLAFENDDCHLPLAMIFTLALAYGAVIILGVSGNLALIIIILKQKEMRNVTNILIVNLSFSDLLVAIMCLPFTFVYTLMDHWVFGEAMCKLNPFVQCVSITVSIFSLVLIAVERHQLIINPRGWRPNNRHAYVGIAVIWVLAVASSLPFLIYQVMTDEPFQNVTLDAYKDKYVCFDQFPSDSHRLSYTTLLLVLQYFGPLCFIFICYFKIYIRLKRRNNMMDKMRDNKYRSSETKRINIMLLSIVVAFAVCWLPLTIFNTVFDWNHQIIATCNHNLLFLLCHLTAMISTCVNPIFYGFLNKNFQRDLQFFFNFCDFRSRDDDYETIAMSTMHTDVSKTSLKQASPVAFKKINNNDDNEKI
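Material: HEK293 Y1/CNG channel cell line; also added: NPY (25 nM), isoproterenol (1 µM), Ro 20-1724 (25 µM); doses: one concentration, 3.6 µM, in 0.4% DMSO; schedule: compound incubation 1 h at room temperature, readout 45 min post-stimulation; technique: membrane potential fluorescence; measure: fluorescence ratio normalized to % inhibition between controls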
NPY Y2 blocker: NPY-Y2 receptor antagonists, primary screen, cell-based. 140,000 tested, 0.99% active. NPY-Y2 expressing cells, antagonist mode. inhibition, % at 2.7 µM. AID 793, 2007. Neuropeptide Y receptor type 2 (Homo sapiens), P49146; in the data active = inhibition above about 17%;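 also: 0% = vehicle with agonist challenge and 100% = reference antagonist with challenge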
EP2 antag: human EP2 receptor antagonists, primary screen, TR-FRET cAMP, C6 glioma cells. inhibition, % at 25 µM. 260,000 tested, 0.52% active. Prostaglandin E2 receptor EP2 subtype (Homo sapiens), P43116. C6 glioma cells expressing human EP2; cells stimulated with saturating PGE2;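 active = percent inhibition above 40 after rounding to a whole number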;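 also: rat C6 glioma host cells with rolipram phosphodiesterase inhibitor present; the protocol text gives 20 µM as final concentration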
NPY1 pot ag: NPY-Y1 receptor potentiators or agonists, primary screen, cell-based; Neuropeptide Y receptor type 1 (Homo sapiens), P25929; NPY-Y1 expressing cells, potentiator/agonist activation; activation, % at 3.6 µM; 220,000 tested, 0.37% active; in the data active = activation above about 33%, passing the limit was not always enough;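 also: cells stimulated with NPY at EC10 then isoproterenol at EC100; 0% = low agonist plus stimulus and 100% = saturating agonist plus stimulus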
EP2 modulator: EP2 receptor modulators, cAMP readout, primary screen, cell-based, HTRF cAMP, PGE2 stimulation. EP2-expressing cells, cAMP HTRF FRET, PGE2 co-stimulation. induction, % at 25 µM. 260,000 tested, 0.83% active. AID 940, 2007;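 active = compounds whose cAMP rise, as percent of the full-agonist control response, exceeds 60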;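 also: rat C6 glioma line stably carrying human EP2 under a CMV promoter; the protocol text gives 20 µM as final concentration; 100% = response of wells given 1 µM PGE2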
NPY-Y1 pot conf: NPY-Y1 potentiators or agonists, confirmation, cell-based. shares compounds with NPY1 pot ag. cell-based NPY-Y1 potentiator/agonist assay. activation, % at 3.6 µM. 280 tested, 20% active. AID 1546, 2009; in the data active = activation above about 45%;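 also: cells challenged with NPY at its EC10 plus isoproterenol stimulus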
NPY-Y2 counter: NPY-Y2 potentiators or agonists, counter-screen for NPY-Y1 potentiator project, cell-based, fluorescence; shares compounds with NPY1 pot ag; HEK293-CNG cells, membrane-potential fluorescence (FLIPR), 1536-well; activation, % at 3.6 µM; 280 tested, 20% active; AID 1649, 2009; in the data active = activation above about 33%
NPY-Y1 agonist: NPY-Y1 direct agonists without NPY, confirmation, counter-screen for NPY-Y1 potentiator project, cell-based, fluorescence. AID 1697, 2009. 280 tested, 50% active. activation, % at 3.6 µM. shares compounds with NPY1 pot ag. HEK293 Y1-CNGC, membrane potential fluorescence, agonist mode;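 active = percent activation above the mean of DMSO-only control wells plus 3 SD of those wells, cut at about 18% in these data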;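 also: cells challenged with isoproterenol plus Ro 20-1724 with no NPY in test wells; Y1 agonism lowers isoproterenol-driven cAMP and reduces probe fluorescence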
NPY-Y2 agonist: NPY-Y2 direct agonists without NPY, counter-screen for NPY-Y1 potentiator project, cell-based, fluorescence; shares compounds with NPY1 pot ag; HEK293 Y2-CNGC, membrane potential fluorescence, agonist mode; activation, % at 3.6 µM; 280 tested, 67% active; AID 1698, 2009;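 active = activation above the solvent-only control wells' mean plus 3 SD, cut at about 11% in these data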;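 also: 0% = DMSO with isoproterenol and 100% = 40 nM NPY maximal response; agonism lowers cAMP so well fluorescence drops in active wells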
CNGC counter: CNGC cAMP sensor activity inhibitors, counter-screen for NPY-Y1 potentiator/agonist project, cell-based, HEK293-CNG parental, membrane potential fluorescence, Y1 set | isoproterenol cAMP | inhibition, % at 3.6 µM | 280 tested, 42% active | shares compounds with NPY1 pot ag;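 active = inhibition above the mean of stimulated solvent-only control wells plus 3 SD, cut at about 22% in these data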;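 also: 0% = isoproterenol-stimulated DMSO wells and 100% = unstimulated DMSO wells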
Active calls of the source: *; x = no result given.

SMILES	NPY-Y2 PAM-ag	NPY Y1 blocker	NPY Y2 blocker	EP2 antag	NPY1 pot ag	EP2 modulator	NPY-Y1 pot conf	NPY-Y2 counter	NPY-Y1 agonist	NPY-Y2 agonist	CNGC counter
CCN1CCN(C(=O)CN(c2cccc(F)c2)S(C)(=O)=O)CC1	x	x	x	9	x	-16	x	x	x	x	x
Cc1sc(-n2c(C)ccc2C)c(C#N)c1C	1	3	0	4	5	56	x	x	x	x	x
CC(NC(=O)Cn1cc(C#N)c2cc(Br)ccc21)c1ccccc1 (centres undefined)	x	x	x	7	x	-93	x	x	x	x	x
C=CC(=O)N1c2ccccc2Sc2ccc(NC(=O)OCC)cc21	20	-3	3	33	42*	-20	24	17	20*	13*	15
CCOc1ccc(N2C(=O)C(CC(=O)Nc3ccc(F)cc3)N(Cc3ccccn3)C2=S)cc1 (centres undefined)	11	-12	x	2	42*	-30	47*	32	35*	46*	41*
[O-]/C(=C(\C(=S)Nc1ccc(SC(F)F)cc1)[n+]1ccccc1)c1cc(Cl)ccc1Cl	26	-12	x	6	47*	8	62*	35*	38*	25*	49*
CC(C)c1ccc2c(c1)CCC1C(C)(CN)CCCC21C (centres undefined)	33	x	x	11	47*	0	48*	42*	34*	40*	22
NS(=O)(=O)c1cc(C(=O)NCCc2ccccn2)ccc1Cl	-2	x	x	8	96*	-5	6	-1	-5	-4	3
C(=Nc1ccc(Nc2ccccc2)cc1)c1ccc2ccccc2c1	22	-8	4	0	46*	-13	-14	-9	3	0	-1
CCn1nc(C)c(CCC(=O)N2CCCC(n3nc(-c4cccs4)ccc3=O)C2)c1C (centres undefined)	x	x	x	x	x	-13	x	x	x	x	x
Cc1ccc(NC(=O)CC2S/C(=N/N=C/c3c[nH]c4ccccc34)NC2=O)cc1 (centres undefined)	12	5	-7	1	-1	-85	x	x	x	x	x
CCC(C)(C)n1nnnc1C(c1ccncc1)N1CCC(C)CC1 (centres undefined)	-5	11	6	7	-13	15	x	x	x	x	x
COc1ccc2c(c1)c(/C=N/Nc1nc3ccccc3[nH]1)c(C)n2C	29	x	x	49*	42*	-34	60*	47*	42*	50*	36*
O=C(CSc1nnc(CNc2ccc(F)cc2)n1Cc1ccccc1)NCc1ccccc1	-12	7	-1	14	-19	-9	x	x	x	x	x
COc1ccc(NC(=O)N(Cc2cc3c(C)cc(C)cc3[nH]c2=O)CC2CCCO2)cc1 (centres undefined)	x	x	x	8	x	4	x	x	x	x	x
CC(C)C(=O)Nc1nnc(C2CCCO2)s1 (centres undefined)	x	x	x	8	x	-2	x	x	x	x	x
Cn1c(C(C#N)C2=C(Cl)C(=O)N(c3ccccc3)C2=O)nc2ccccc21 (centres undefined)	30	-17	-7	4	36*	-13	71*	60*	83*	72*	58*
CSc1ncc(C(=O)NC2CCN(Cc3cccc(F)c3)CC2)cn1	x	x	x	9	x	-16	x	x	x	x	x

Screening data (PubChem BioAssay)
